Active and inactive are the calls of the source. No cut-off for these calls is given here.
Tests used:
Mus musculus [1] = assay: Antiinflammatory activity in C57-B16/J mouse chronic DSS-induced ulcerative colitis model assessed as restoration of colon size at 6 to 10 mg/kg administered for total of 3 weeks for alternative weeks with water measured after 63 days; format: functional, organism-based
Outline: (§1)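 Chronic model in female C57-BL6/J mice: three 3-week cycles of DSS, compound in drinking water and plain water, over 63 days. Mice euthanized by isoflurane overdose and colon length measured (cm). Clinical index scored from body weight change, colorectal length, stool consistency, occult blood and prolapse; n = 10. Statistics by ANOVA with Tukey test.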

Mus musculus [2] = assay: Antiinflammatory activity in C57-B16/J mouse DSS-induced ulcerative colitis model assessed as reduction in monocyte aggregation at 10 mg/kg by hematoxylin-eosin staining-based microscopic analysis; format: functional, organism-based; parameters: dose 10 mg/kg
Outline: (§2)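 Female C57-BL6/J mice, 8−10 weeks old, given 3% (w/v) DSS in drinking water. Compound dissolved in ethanol and mixed into drinking water, given ad libitum. Colorectal sections stained with hematoxylin and eosin and examined at 400× for crypts, goblet cells, submucosa and monocyte aggregation.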

Mus musculus [3] = assay: Antiinflammatory activity in C57-B16/J mouse DSS-induced ulcerative colitis model assessed as restoration of submucosa at 10 mg/kg by hematoxylin-eosin staining-based microscopic analysis; format: functional, organism-based; parameters: dose 10 mg/kg; outline: as §2
Mus musculus [4] = assay: Antiinflammatory activity in C57-B16/J mouse DSS-induced ulcerative colitis model assessed as restoration of crypts at 10 mg/kg by hematoxylin-eosin staining-based microscopic analysis; format: functional, organism-based; parameters: dose 10 mg/kg; outline: as §2
Mus musculus [5] = assay: Antiinflammatory activity in C57-B16/J mouse DSS-induced ulcerative colitis model assessed as restoration of goblet cells at 10 mg/kg by hematoxylin-eosin staining-based microscopic analysis; format: functional, organism-based; parameters: dose 10 mg/kg; outline: as §2
Mus musculus [6] = assay: Antiinflammatory activity in C57-B16/J mouse chronic DSS-induced ulcerative colitis model assessed as suppression of clinical symptoms at 8 to 10 mg/kg administered for total of 3 weeks for alternative weeks with water measured after 63 days; format: functional, organism-based; outline: as §1
Mus musculus [7] = assay: Antiinflammatory activity in C57-B16/J mouse chronic DSS-induced ulcerative colitis model assessed as decrease in serum IL-17 level at 10 mg/kg administered for total of 3 weeks for alternative weeks with water measured after 63 days by ELISA relative to DSS-treated control; format: functional, organism-based; parameters: dose 10 mg/kg
Outline: (§3)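 Chronic model, 63 days: three cycles of 1 week 3% DSS, then 1 week of compound in drinking water, then 1 week of water. Serum from clotted blood (overnight, 3000g 10 min) analysed by sandwich ELISA with capture/detection antibodies, streptavidin-HRP and substrate, read at 450 nm. Means ± SE, n = 8−10, one-way ANOVA with Tukey test.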

Mus musculus [8] = assay: Antiinflammatory activity in C57-B16/J mouse chronic DSS-induced ulcerative colitis model assessed as decrease in serum IL-17 level at 8 mg/kg administered for total of 3 weeks for alternative weeks with water measured after 63 days by ELISA relative to DSS-treated control; format: functional, organism-based; parameters: dose 8 mg/kg; outline: as §3
Mus musculus [9] = assay: Antiinflammatory activity in C57-B16/J mouse chronic DSS-induced ulcerative colitis model assessed as decrease in serum IFNgamma level at 10 mg/kg administered for total of 3 weeks for alternative weeks with water measured after 63 days by ELISA relative to DSS-treated control; format: functional, organism-based; parameters: dose 10 mg/kg; outline: as §3
Mus musculus [10] = assay: Antiinflammatory activity in C57-B16/J mouse chronic DSS-induced ulcerative colitis model assessed as decrease in serum TNFalpha level at 10 mg/kg administered for total of 3 weeks for alternative weeks with water measured after 63 days by ELISA relative to DSS-treated control; format: functional, organism-based; parameters: dose 10 mg/kg; outline: as §3
Mus musculus [11] = assay: Antiinflammatory activity in C57-B16/J mouse DSS-induced ulcerative colitis model assessed as reduction of inflammatory CD14+/CD16+ level in peripheral blood at 8 to 10 mg/kg by flow cytometric analysis relative to DSS-treated control; format: functional; details: dose mg/kg 8-10
Outline: (§4)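 Acute model: female C57-BL6/J mice, 8−10 weeks old, given 3% (w/v) DSS in drinking water, with bottles refilled at days 3 and 5. Oral dosing in drinking water (6, 8, 10 mg/kg, ethanol-dissolved) from day 6. Whole blood stained with anti-CD14-FITC/anti-CD16-PE for 30 min in the dark, RBC-lysed, then flow cytometry. Classic CD14+/CD16−, inflammatory CD14+/CD16+; n = 8.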

Mus musculus [12] = assay: Toxicity in C57-B16/J mouse DSS-induced ulcerative colitis model assessed as circulating CD14+/CD16- level at 6 to 10 mg/kg by flow cytometric analysis relative to DSS-treated control; format: organism-based; parameters: dose 6-10 mg/kg; details: in vivo; outline: as §4
Mus musculus [13] = assay: Antiinflammatory activity in C57-B16/J mouse DSS-induced ulcerative colitis model assessed as reduction of inflammatory CD14+/CD16+ level in peripheral blood at 6 to 10 mg/kg by flow cytometric analysis relative to DSS-treated control; format: functional; parameters: scale not given: the % may be the effect or the level left; details: dose mg/kg 6-10; outline: as §4
[14] = Oral bioavailability in rat; format: ADME, organism-based; details: in vivo
Mus musculus [15] = assay: Antiinflammatory activity in C57-B16/J mouse acute DSS-induced ulcerative colitis model assessed as reversal of body weight loss at 6 to 10 mg/kg administered on day 6 measured up to day 12; format: functional, organism-based
Outline: (§5)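 Acute model: female C57-BL6/J mice, 8−10 weeks old, given 3% (w/v) DSS in drinking water. Dosing in drinking water ad libitum at 6, 8 or 10 mg/kg (ethanol stock) from day 6. Vehicle control received ethanol-water. Body weight recorded every other day as percent change. Disease index scored from weight change, stool consistency (1–4), fecal occult blood and prolapse; n = 10.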

Mus musculus [16] = assay: Antiinflammatory activity in C57-B16/J mouse acute DSS-induced ulcerative colitis model assessed as suppression of clinical symptoms at 8 to 10 mg/kg administered on day 6 measured up to day 12; format: functional, organism-based; outline: as §5

Q: With `CC1=CC(=O)c2c(O)cccc2C1=O` [PLUMBAGIN] as the molecule, how does the Activity (Mus musculus [1]) read?
A: Active

Q: And the Activity (Mus musculus [2])?
A: Active

Q: What about the Activity (Mus musculus [3]) of the same molecule?
A: Active

Q: And the Activity (Mus musculus [4])?
A: Active

Q: And the Activity (Mus musculus [5])?
A: Active

Q: What about the Activity (Mus musculus [6]) of the same molecule?
A: Active

Q: What about the Activity (Mus musculus [7]) of the same molecule?
A: Active

Q: What about the Activity (Mus musculus [8]) of the same molecule?
A: inactive

Q: What about the Activity (Mus musculus [9]) of the same molecule?
A: Active

Q: And the Activity (Mus musculus [10])?
A: Active

Q: What about the “fold change (FC)” value (Mus musculus [11]) of the same molecule?
A: >3

Q: What about the Activity (Mus musculus [12]) of the same molecule?
A: 77%

Q: What about the Activity (Mus musculus [13]) of the same molecule?
A: 0.3%

Q: What about the bioavailability [14] of the same molecule?
A: 38%

Q: What about the Activity (Mus musculus [15]) of the same molecule?
A: inactive

Q: And the Activity (Mus musculus [16])?
A: Active

Reference: ChEMBL document CHEMBL2384930, “Interventional effects of plumbagin on experimental ulcerative colitis in mice” (J Nat Prod, 2013)
